These results are taken from ChEMBL document CHEMBL1142496, “Studies on enzyme-cleavable dialkoxymethyl-cyclosaligenyl-2',3'-dideoxy-2',3'-didehydrothymidine monophosphates” (J Med Chem, 2008).

Broadly, the half-life is the time in which the quantity being followed falls by half. Usually EC50 stands for the concentration needed to bring the measured effect to its halfway point. Lower therefore signals greater potency. As usually defined, the CC50 is the concentration giving 50% cytotoxicity. Low values mean greater toxicity to the cells, high ones lower toxicity to the cells.

Data set [1] in a line: Stability in aqueous 25 mM phosphate buffer at pH 7.6 assessed as hydrolysis half life. The format is physicochemical. The method in brief:
(§1)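 Chemical stability in aqueous 25 mM phosphate buffer at pH 7.3 or 7.6. Triester cleavage followed by HPLC; half-life refers to disappearance of the intact triester.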

Data set [2] in a line: Stability in RPMI-1640 medium containing 10% heat inactivated fetal calf serum at pH 7.6 assessed as hydrolysis half life. The class given is physicochemical. Particulars: cattle, RPMI-1640 medium with 10% heat-inactivated fetal calf serum. The method in brief: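 Stability in RPMI-1640 culture medium with 10% fetal calf serum heat-inactivated for 30 min at 56 °C (pH 7.6). Handled like the cell-extract incubations, with medium in place of extract; triester half-life and formyl-product formation followed by HPLC.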

Data set [3] has as its system Human immunodeficiency virus 2. Briefly: Antiviral activity against HIV2 in thymidine kinase deficient human CEM/TK- cellss. The class given is functional, organism-based. The following applies: Human immunodeficiency virus 2, CEM-TK(-). The essentials:
(§2)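 Anti-HIV assay in T-lymphocytes: wild-type CEM/0 cells infected with HIV-1 or HIV-2, and thymidine kinase-deficient CEM/TK⁻ cells infected with HIV-2. Cells grown in RPMI-1640 with 10% heat-inactivated fetal calf serum. Read-out is the 50% effective concentration, given as the mean of two to three independent experiments.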

The subject of data set [4] is Human immunodeficiency virus 1. Nature of the data set: Antiviral activity against HIV1 in human wild type CEM/0 cellss. The format is functional, organism-based. Particulars: Human immunodeficiency virus 1, CCRF-CEM. The essentials: as §2
Data set [5] in a line: Cytostatic activity against human wild type CEM/0 cellss. The class given is cell-based, CCRF-CEM. The following applies: wild-type CEM/0 cells. The essentials: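 Cytostatic activity on T-lymphocyte CEM cultures, reported as the 50% cytostatic concentration.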
For data set [6], the system named is Human immunodeficiency virus 2. Briefly: Antiviral activity against HIV2 in human wild type CEM/0 cellss. The format is functional, organism-based. The following applies: Human immunodeficiency virus 2, CCRF-CEM. The essentials: as §2
Data set [7] in a line: Stability in aqueous 25 mM phosphate buffer at pH 7.3 assessed as hydrolysis half life. The class given is physicochemical. The essentials: as §1
Data set [8] in a line: Stability in human CEM cells extracts at pH 6.9 assessed as hydrolysis half life. The format is ADME, CCRF-CEM. The following applies: CEM cell extracts. The essentials:
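Enzymatic stability assay: triesters incubated in CEM cell extracts (pH 6.9) over varied incubation times. Acetic acid was not used to stop the reaction for acid-sensitive compounds. Samples analysed by HPLC to give the half-life of triester cleavage.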

Data set [9] relates to Human immunodeficiency virus. Briefly: Antiviral activity against HIV. Particulars: Human immunodeficiency virus 1. The format is functional, organism-based. The essentials: as §2

Structures are written as SMILES. Bounds are passed on as bounds.

Regarding `CC(=O)OC(OC(C)=O)c1cc(C)c2c(c1)COP(=O)(OC[C@@H]1C=C[C@H](n3cc(C)c(=O)[nH]c3=O)O1)O2` (stereo not given in full), the half-life in [1] is 1.9 h; in data set [2], 1.5 h. Further, the results for the 50% effective concentration (EC50) in data set [3], in [4] and in data set [6] were 6300 nM, 500 nM and 700 nM, respectively. Further, the cytotoxic concentration (CC50) in data set [5] was 44000 nM.
For the compound `Cc1cc(C=O)c2c(c1)COP(=O)(OC[C@@H]1C=C[C@H](n3cc(C)c(=O)[nH]c3=O)O1)O2` (stereo not given in full), the half-life in [1] is 0.3 h; in data set [2], 0.3 h; in data set [7] it was 0.25 h. The EC50 was determined as 29000 nM in data set [3], 3600 nM in data set [4] and 1400 nM in data set [6]. Further, in data set [5], the CC50 was found to be 29000 nM.
Consider `CC(=O)OC(OC(C)=O)c1cc(C(C)(C)C)cc2c1OP(=O)(OC[C@@H]1C=C[C@H](n3cc(C)c(=O)[nH]c3=O)O1)OC2` (stereo not given in full), for which the half-life is 1.2 h in data set [1], 1.9 h in data set [2], 3.7 h in data set [7] and less than 0.1 h in data set [8]. Also, the EC50 in data set [3] was 7300 nM; in data set [4] it was 720 nM; in data set [6], 1000 nM. In data set [5], the CC50 was determined as 7900 nM.
Turning to `Cc1cn([C@H]2C=C[C@@H](COP3(=O)OCc4cc(C=O)cc(C(C)(C)C)c4O3)O2)c(=O)[nH]c1=O` (stereo not given in full), the half-life was 1.1 h in data set [1], 1.5 h in [2] and 1 h in [7]. The EC50 turned out to be 15000 nM in data set [3], 390 nM in data set [4] and 1000 nM in data set [6]. The compound further gave a CC50 in data set [5] of 33000 nM.
For the compound `Cc1cn([C@H]2C=C[C@@H](CO[P@]3(=O)OCc4cc(C=O)cc(C(C)(C)C)c4O3)O2)c(=O)[nH]c1=O`, the values for the half-life in data set [1], in data set [2] and in data set [7] were 1.3 h, 1.7 h and 1.3 h, respectively. For the same compound, the EC50 is 2600 nM in [3], 160 nM in data set [4] and 690 nM in data set [6]. It took 27000 nM to reach half-maximal cytotoxicity in data set [5] (CC50).
For `Cc1cc(C(OC(=O)C(C)C)OC(=O)C(C)C)cc2c1OP(=O)(OC[C@@H]1C=C[C@H](n3cc(C)c(=O)[nH]c3=O)O1)OC2` (stereo not given in full), the half-life in data set [1] is 1.1 h; in [2], 1.6 h; in data set [7], 1.3 h; in [8] it was 0.5 h. In addition, the EC50 in data set [3] is greater than 10000 nM; in data set [4], 1600 nM; in data set [6], 950 nM. Besides, in data set [5], the 50% cytotoxic concentration (CC50) turned out to be 20000 nM.
`Cc1cc(C=O)cc2c1OP(=O)(OC[C@@H]1C=C[C@H](n3cc(C)c(=O)[nH]c3=O)O1)OC2` (stereo not given in full): the half-life is 0.35 h in data set [1] and 0.7 h in [2]. The EC50 came to 4500 nM in [3], 450 nM in data set [4] and 1270 nM in data set [6]. It took 82000 nM to reach half-maximal cytotoxicity in data set [5] (CC50).
As for `Cc1cn([C@H]2C=C[C@@H](CO[P@]3(=O)OCc4cc(C(OC(=O)C(C)C)OC(=O)C(C)C)cc(C(C)(C)C)c4O3)O2)c(=O)[nH]c1=O`, the half-life in [1] was 2.5 h; in data set [2], 5.7 h; in data set [7], 3.3 h; in data set [8], 1 h. The values for the EC50 in [3], in data set [4] and in data set [6] were 1400 nM, 720 nM and 850 nM, respectively. Further, the CC50 in data set [5] stood at 14000 nM.
As for `CC(=O)OC(OC(C)=O)c1cc(C)cc2c1OP(=O)(OC[C@@H]1C=C[C@H](n3cc(C)c(=O)[nH]c3=O)O1)OC2` (stereo not given in full), the half-life in [1] is 1.1 h; in data set [2], 1.5 h; in data set [7], 3.2 h; in data set [8], 0.25 h. Besides, the EC50 in data set [3] was found to be 6500 nM; in [4], 520 nM; in data set [6], 1000 nM. In data set [5], the midpoint of cytotoxicity, the CC50, lay at 19000 nM.
With `Cc1cn([C@H]2C=C[C@@H](COP3(=O)OCc4cc(C(OC(=O)C(C)C)OC(=O)C(C)C)cc(C(C)(C)C)c4O3)O2)c(=O)[nH]c1=O` (stereo not given in full), the half-life was 2.7 h in data set [1], 5.9 h in data set [2], 3.5 h in data set [7] and 1 h in [8]. For the same compound, the EC50 was determined as 2400 nM in [3], 530 nM in [4] and 2000 nM in data set [6]. This compound yielded a CC50 in data set [5] of 20000 nM.
As to `CC(=O)OC(OC(C)=O)c1cc2c(c(C(C)(C)C)c1)OP(=O)(OC[C@@H]1C=C[C@H](n3cc(C)c(=O)[nH]c3=O)O1)OC2` (stereo not given in full), the half-life is 2.6 h in [1], 2.8 h in [2], 7.9 h in [7] and 0.15 h in [8]. Further, the EC50 in data set [3] worked out at 780 nM; in data set [4] it was 650 nM; in data set [6], 800 nM. Also, the midpoint of cytotoxicity in [5], the CC50, lay at 19000 nM.
As for `Cc1cn([C@H]2C=C[C@@H](COP3(=O)OCc4cc(C(C)(C)C)cc(C=O)c4O3)O2)c(=O)[nH]c1=O` (stereo not given in full), the half-life in [1] is 0.1 h; in data set [2], 0.3 h; in data set [7], 0.25 h. The EC50 in data set [3] amounted to 5100 nM; in data set [4] it was 990 nM; in data set [6] it was 1000 nM. Also, the 50% cytotoxic concentration (CC50) in data set [5] was found to be 8800 nM.
For `Cc1cn([C@H]2C=C[C@@H](CO)O2)c(=O)[nH]c1=O` [STAVUDINE], the EC50 is 62000 nM in data set [3], 860 nM in data set [4] and 1900 nM in data set [6]. The compound further showed a CC50 in data set [5] of 182000 nM.
For the compound `Cc1cccc2c1OP(=O)(OC[C@@H]1C=C[C@H](n3cc(C)c(=O)[nH]c3=O)O1)OC2` (stereo not given in full), a half-maximal effect in [9] (EC50) was put at 100 nM.
As for `Cc1cn([C@H]2C=C[C@@H](CO[P@@]3(=O)OCc4cc(C=O)cc(C(C)(C)C)c4O3)O2)c(=O)[nH]c1=O`, the half-life in data set [1] was 0.3 h; in data set [2], 1.6 h; in data set [7], 1 h. Moreover, the EC50 in [3] was found to be 10000 nM; in data set [4], 810 nM; in data set [6], 1400 nM. Moreover, it took 41000 nM to reach half-maximal cytotoxicity in [5] (CC50).
Take `Cc1cn([C@H]2C=C[C@@H](COP3(=O)OCc4cc(C(C)(C)C)ccc4O3)O2)c(=O)[nH]c1=O` (stereo not given in full): in [7], the half-life was 7.2 h.
As for `CC(=O)OC(OC(C)=O)c1cc2c(c(C(C)(C)C)c1)O[P@@](=O)(OC[C@@H]1C=C[C@H](n3cc(C)c(=O)[nH]c3=O)O1)OC2`, the half-life in data set [1] is 2.4 h; in [2], 2.8 h; in data set [7], 8.3 h; in [8], 0.15 h. In addition, the EC50 amounted to 3900 nM in data set [3], 1100 nM in [4] and 840 nM in data set [6]. The CC50 in data set [5] came out at 51000 nM.
Turning to `Cc1cn([C@H]2C=C[C@@H](CO[P@@]3(=O)OCc4cc(C(OC(=O)C(C)C)OC(=O)C(C)C)cc(C(C)(C)C)c4O3)O2)c(=O)[nH]c1=O`, the half-life in [1] is 2.9 h; in [2], 4.5 h; in data set [7], 3.8 h; in data set [8] it was 0.8 h. Also, the EC50 stood at 3600 nM in data set [3], 890 nM in data set [4] and 1900 nM in data set [6]. The CC50 in data set [5] was found to be 40000 nM.
For `CC(=O)OC(OC(C)=O)c1cc2c(c(C(C)(C)C)c1)O[P@](=O)(OC[C@@H]1C=C[C@H](n3cc(C)c(=O)[nH]c3=O)O1)OC2`, the half-life in data set [1] was 2.7 h; in data set [2], 2.9 h; in data set [7], 7.9 h; in [8], 0.3 h. Also, the half-maximal effective concentration (EC50) turned out to be 290 nM in data set [3], 540 nM in data set [4] and 750 nM in [6]. In addition, in data set [5], the CC50 turned out to be 17000 nM.
